The nature of series [1]: Oral semaglutide pharmacokinetics in plasma. It counts as in vivo, human. The conditions noted are these: median (min, max). The procedure, abridged:
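Adults with type 2 diabetes on diet/exercise and/or metformin took once-daily oral tablets in a crossover trial: 3 mg weeks 0–4, 7 mg weeks 4–8, 14 mg weeks 8–12. Plasma was sampled at weeks 4, 8 and 12 after the last dose of each strength.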

The subject of series [2] is subjects with type 2 diabetes. Kind of series: Safety: treatment-emergent adverse events and hypoglycaemic episodes. It counts as in vivo, human. Conditions: during oral semaglutide treatment. The procedure, abridged: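 This was a 12-week crossover versus placebo in adults aged 18–75 with type 2 diabetes (HbA1c 6.0%–9.0%, BMI 20–38 kg/m²), with a 5–9-week wash-out between periods. Treatment-emergent AEs and hypoglycaemic episodes were counted from first dose to end of follow-up. Hypoglycaemia was defined as plasma glucose ≤3.9 mmol/L, or >3.9 mmol/L with symptoms. The population was the safety analysis set: all subjects given at least one dose.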

The structures appear in SMILES notation.

Take `CC[C@H](C)[C@H](NC(=O)[C@H](Cc1ccccc1)NC(=O)[C@H](CCC(=O)O)NC(=O)[C@H](CCCCNC(=O)COCCOCCNC(=O)COCCOCCNC(=O)CC[C@H](NC(=O)CCCCCCCCCCCCCCCCC(=O)O)C(=O)O)NC(=O)[C@H](C)NC(=O)[C@H](C)NC(=O)[C@H](CCC(N)=O)NC(=O)CNC(=O)[C@H](CCC(=O)O)NC(=O)[C@H](CC(C)C)NC(=O)[C@H](Cc1ccc(O)cc1)NC(=O)[C@H](CO)NC(=O)[C@H](CO)NC(=O)[C@@H](NC(=O)[C@H](CC(=O)O)NC(=O)[C@H](CO)NC(=O)[C@@H](NC(=O)[C@H](Cc1ccccc1)NC(=O)[C@@H](NC(=O)CNC(=O)[C@H](CCC(=O)O)NC(=O)C(C)(C)NC(=O)[C@@H](N)Cc1cnc[nH]1)[C@@H](C)O)[C@@H](C)O)C(C)C)C(=O)N[C@@H](C)C(=O)N[C@@H](Cc1c[nH]c2ccccc12)C(=O)N[C@@H](CC(C)C)C(=O)N[C@H](C(=O)N[C@@H](CCCNC(=N)N)C(=O)NCC(=O)N[C@@H](CCCNC(=N)N)C(=O)NCC(=O)O)C(C)C` [Oral semaglutide]: the Semaglutide tmax in series [1] (3 mg once daily, week 4, n = 15) turned out to be 1 h; in series [1] (7 mg once daily, week 8, n = 13), 1 h; in series [1] (14 mg once daily, week 12, n = 13), 1 h. Further, the “Deaths, n (subjects)” value in series [2] (N = 15) was “no deaths”. The “Any AE, % of subjects” value in series [2] (safety analysis set N = 15) is listed as 93.3%.

The values above are taken from paper PMC8251575 (Diabetes, Obesity & Metabolism, 2021).
